For one assay, the system named is Acinetobacter baumannii. Description: Antibacterial activity against Acinetobacter baumannii 19606 at 150 ug/ml after 24 hrs by agar diffusion method. It is filed as functional. The settings on record: Acinetobacter baumannii, 19606, 24 h, read-out: DIZ. An outline of the steps:
(§1)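 Agar diffusion per NCCLS. Mueller-Hinton agar plates were swab-inoculated and dried 5 min. Sterile 1 cm discs were loaded with compound solution and placed on the plates. Incubation was 24 h at 37 °C (A. baumannii, E. coli, K. pneumoniae, S. aureus) or 30 °C (B. subtilis). Read-out was inhibition zone diameter, with ampicillin as positive control.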

In assay [1] the test system is Staphylococcus aureus. Description: Antibacterial activity against 10^6 CFU/ml methicillin or oxacillin-resistant Staphylococcus aureus ATCC 43300 after 18 hrs by NCCLS broth microdilution method. It is filed as functional. The settings on record: ATCC 43300, 18 h. In outline: (§2)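 Broth microdilution per NCCLS, in 96-well plates; strains grown on Trypticase soy media. Compounds dissolved in 10% (v/v) acetone in water, serially diluted to 0.5–256 µg/mL (10 levels, twofold). Wells inoculated with 10⁶ cfu/mL suspension, 37 °C for 18 h. MIC = lowest concentration with no visible growth, converted to µM by molecular weight; average of at least four separate experiments.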
On the technique in general: Broth dilution looks for growth in wells or tubes with falling amounts of substance.

The test system of assay [2] is Staphylococcus aureus. Description: Antibacterial activity against 10^6 CFU/ml oxacillin-susceptible Staphylococcus aureus ATCC 29213 after 18 hrs by NCCLS broth microdilution method. It is filed as functional. The settings on record: ATCC 29213, 18 h. An outline of the steps:
as §2

Assay [3] deals with Staphylococcus aureus. Description: Antibacterial activity against Staphylococcus aureus 29213 at 150 ug/ml after 24 hrs by agar diffusion method. In kind it is functional. As to conditions: Staphylococcus aureus, 29213, 24 h; read-out: DIZ. In outline:
as §1
A general note: A growth-free zone around the sample is the usual read-out of agar diffusion tests.

A further assay relates to Klebsiella pneumoniae. In words: Antibacterial activity against Klebsiella pneumoniae 13883 at 150 ug/ml after 24 hrs by agar diffusion method. In kind it is functional. The settings on record: Klebsiella pneumoniae, 13883, 24 h, read-out: DIZ. In outline:
as §1

A further assay concerns Escherichia coli. In words: Activity of Escherichia coli pantothenate kinase. An outline of the steps:
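E. coli PanK, expressed and purified, at 278 nM in 50 mM Tris-HCl pH 7.6. Mix: ATP 1.5 mM, NADH 0.3 mM, phosphoenolpyruvate 0.5 mM, MgCl₂ 10 mM, KCl 20 mM, pyruvate kinase and lactate dehydrogenase (5 units each). Started by adding substrate (10–160). ADP formation was coupled to NADH loss, read at 340 nm, 25 °C. Kinetic parameters came from a Michaelis–Menten fit.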

SMILES strings stand for the structures. Values after ≈ are worked out from the molar mass of the structure shown.

Consider 13 compounds from ChEMBL document CHEMBL1765039, “Geminal dialkyl derivatives of N-substituted pantothenamides: synthesis and antibacterial activity” (2011).

By MIC is commonly meant the lowest concentration that inhibits growth of the organism. Low values mean a more susceptible organism, high ones a less susceptible organism. Take `CCCCCC[C@](C)(CO)[C@@H](O)C(=O)NCCC(=O)NCCCCC`: the results for the zone of inhibition at 150 µg/mL in the assay with Acinetobacter baumannii, in the assay on Staphylococcus aureus [3] and with Klebsiella pneumoniae were below 11 mm, 16 mm and below 11 mm, respectively. Besides, the MIC against Staphylococcus aureus [1] and against Staphylococcus aureus [2] was above 715 µM in each case.
Regarding `CCCCCCCCCNC(=O)CCNC(=O)[C@H](O)C(C)(C)CO`, the zone of inhibition at 150 µg/mL in the assay on Acinetobacter baumannii is below 11 mm; in the assay with Staphylococcus aureus [3] it was 16 mm; with Klebsiella pneumoniae, below 11 mm. The MIC in the assay on Staphylococcus aureus [1] and against Staphylococcus aureus [2] was 0.4 µM (≈ 0.138 µg/mL) throughout.
Consider `CCCCCNC(=O)CCNC(=O)[C@H](O)C(CO)(CCC)CCC`, for which the zone of inhibition at 150 µg/mL with Acinetobacter baumannii was below 11 mm; in the assay with Staphylococcus aureus [3], 16 mm; with Klebsiella pneumoniae it was below 11 mm. Besides, the MIC against Staphylococcus aureus [1] and in the assay with Staphylococcus aureus [2] was above 744 µM in each case.
For the compound `CCCCCNC(=O)CCNC(=O)[C@H](O)[C@@](C)(CO)CC(C)C`, the figures for the zone of inhibition at 150 µg/mL in the assay with Acinetobacter baumannii, in the assay with Staphylococcus aureus [3] and in the assay with Klebsiella pneumoniae were below 11 mm, 16 mm and below 11 mm, respectively. The values for the MIC against Staphylococcus aureus [1] and against Staphylococcus aureus [2] were 51 µM (≈ 16.9 µg/mL) and 101 µM (≈ 33.4 µg/mL), respectively.
Regarding `CCCCCNC(=O)CCNC(=O)[C@H](O)[C@@](C)(CO)Cc1ccccc1`, the zone of inhibition at 150 µg/mL with Acinetobacter baumannii was below 11 mm; with Staphylococcus aureus [3] it was 16 mm; in the assay with Klebsiella pneumoniae, below 11 mm. For the same compound, the MIC in the assay on Staphylococcus aureus [1] and against Staphylococcus aureus [2] was above 703 µM each time.
As to `C=CCC(CO)(CC=C)[C@@H](O)C(=O)NCCC(=O)NCCCCC`, the zone of inhibition at 150 µg/mL with Acinetobacter baumannii was below 11 mm; in the assay on Staphylococcus aureus [3], 16 mm; in the assay with Klebsiella pneumoniae, below 11 mm. In addition, the MIC against Staphylococcus aureus [1] and against Staphylococcus aureus [2] was 376 µM (≈ 128 µg/mL) throughout.
As to `C=CC[C@](C)(CO)[C@@H](O)C(=O)NCCC(=O)NCCCCCCCCC`, the zone of inhibition at 150 µg/mL is below 11 mm in the assay with Acinetobacter baumannii, 16 mm in the assay on Staphylococcus aureus [3] and below 11 mm in the assay with Klebsiella pneumoniae. The MIC against Staphylococcus aureus [1] and against Staphylococcus aureus [2] was 1 µM (≈ 0.371 µg/mL) throughout.
As to `CCCCCNC(=O)CCNC(=O)[C@H](O)C(C)(C)CO`, the values for the zone of inhibition at 150 µg/mL in the assay on Acinetobacter baumannii, with Staphylococcus aureus [3] and in the assay with Klebsiella pneumoniae were below 11 mm, 16 mm and below 11 mm, respectively. Also, the MIC against Staphylococcus aureus [1] and against Staphylococcus aureus [2] was 7 µM (≈ 2.02 µg/mL) throughout.
As to `CCCCCNC(=O)CCNC(=O)[C@H](O)[C@@](C)(CO)CCC`, the zone of inhibition at 150 µg/mL is below 11 mm with Acinetobacter baumannii, 16 mm in the assay with Staphylococcus aureus [3] and below 11 mm in the assay on Klebsiella pneumoniae. In addition, the MIC in the assay with Staphylococcus aureus [1] and in the assay on Staphylococcus aureus [2] was 13 µM (≈ 4.11 µg/mL) in each case.
`CCCCCNC(=O)CCNC(=O)[C@H](O)[C@](C)(CC)CO`: the zone of inhibition at 150 µg/mL was below 11 mm in the assay with Acinetobacter baumannii, 16 mm with Staphylococcus aureus [3] and below 11 mm with Klebsiella pneumoniae. Besides, the MIC in the assay on Staphylococcus aureus [1] and against Staphylococcus aureus [2] was 7 µM (≈ 2.12 µg/mL) in each case.
Consider `CCCCCNC(=O)CCNC(=O)[C@H](O)[C@@](C)(CO)CC1CCC1`, for which the zone of inhibition at 150 µg/mL with Acinetobacter baumannii is below 11 mm; with Staphylococcus aureus [3] it was 16 mm; in the assay on Klebsiella pneumoniae it was below 11 mm. Besides, the MIC against Staphylococcus aureus [1] and in the assay on Staphylococcus aureus [2] was 374 µM (≈ 128 µg/mL) in each case.
With `CCCCCNC(=O)CCNC(=O)[C@H](O)[C@@](C)(CO)CC1CC1`, the values for the zone of inhibition at 150 µg/mL in the assay with Acinetobacter baumannii, in the assay with Staphylococcus aureus [3] and with Klebsiella pneumoniae were below 11 mm, 16 mm and below 11 mm, respectively. Further, the MIC with Staphylococcus aureus [1] and with Staphylococcus aureus [2] was 24 µM (≈ 7.88 µg/mL) throughout.
A word on the Km: it is the concentration of substrate that gives half-maximal velocity. Broadly, the kcat is the maximal rate divided by the concentration of active sites. For the compound `C=CC[C@](C)(CO)[C@@H](O)C(=O)NCCC(=O)NCCCCC`, the zone of inhibition at 150 µg/mL in the assay on Acinetobacter baumannii was below 11 mm; with Staphylococcus aureus [3], 16 mm; in the assay with Klebsiella pneumoniae, below 11 mm. Moreover, the MIC with Staphylococcus aureus [1] and with Staphylococcus aureus [2] was 3.2 µM (≈ 1.01 µg/mL) each time. The Km in the assay with Escherichia coli came to 534 µM. In the assay on Escherichia coli, the kcat came out at 0.87 s⁻¹.
